According to ChEMBL document CHEMBL1799921, “3-(1,3,4-Thiadiazole-2-yl)quinoline derivatives: synthesis, characterization and anti-microbial activity” (Eur J Med Chem, 2011):
≈ marks a conversion by molar mass, not a printed value.

Assays:
Staphylococcus aureus [1] = assay: Antibacterial activity against Staphylococcus aureus measured at MIC after 18 hrs by halo zone test; assay type: functional
How it was run: (§1)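 Disk diffusion. Strains subcultured 18 h at 37 °C in BHI, then suspended in saline by McFarland to about 10⁵ CFU/mL. Suspension mixed 1:1 with antibiotic agar at 40 °C and plated. 6.0 mm paper disks loaded with dilutions from a DMSO stock (1 mg per 100 of DMSO). Incubated 18 h at 36 °C. Inhibition zone (mm) measured at the MIC. Amoxicillin and DMSO disks as controls.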

Streptococcus pyogenes [2] = assay: Antibacterial activity against Streptococcus pyogenes measured at MIC after 18 hrs by halo zone test; assay type: functional; how it was run: as §1
Salmonella typhimurium [3] = assay: Antibacterial activity against Salmonella Typhimurium measured at MIC after 18 hrs by halo zone test; assay type: functional, Salmonella enterica subsp. enterica serovar Typhimurium; how it was run: as §1
Escherichia coli [4] = assay: Antibacterial activity against Escherichia coli measured at MIC after 18 hrs by halo zone test; assay type: functional; how it was run: as §1
Staphylococcus aureus [5] = assay: Antibacterial activity against Staphylococcus aureus after 18 hrs by macro-dilution test; assay type: functional
How it was run: (§2)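 Tube macro-dilution. Compounds in DMSO serially diluted to final […]. 24 h old inoculum added to each tube. Standard inoculum […]. Incubated 18 h at 37 °C. MIC is the lowest concentration with no visible growth, read visually. DMSO negative and amoxicillin positive controls.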

Streptococcus pyogenes [6] = assay: Antibacterial activity against Streptococcus pyogenes after 18 hrs by macro-dilution test; assay type: functional; how it was run: as §2
Salmonella typhimurium [7] = assay: Antibacterial activity against Salmonella Typhimurium after 18 hrs by macro-dilution test; assay type: functional, Salmonella enterica subsp. enterica serovar Typhimurium; conditions: Salmonella enterica; how it was run: as §2
Escherichia coli [8] = assay: Antibacterial activity against Escherichia coli after 18 hrs by macro-dilution test; assay type: functional; how it was run: as §2
[9] = Cytotoxicity against rat H9c2 cells assessed as cell viability at 1.57 to 200 mg/mL after 48 hrs by MTT assay; assay type: cell-based; conditions: read-out: Activity
How it was run: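 Subconfluent H9c2 cardiac myoblasts treated with increasing concentrations for 48 h at 37 °C in 5% CO₂, alongside untreated cells. Then washed in PBS and given MTT (5 mg/mL) for 45 min at 37 °C. Crystals dissolved in acid isopropanol, absorbance read at 570 nm. Viability is absorbance of treated relative to untreated cells. Triplicate. DMSO and amoxicillin controls.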

[10] = in the assay text read “1.57 to 200 ug/mL” for “1.57 to 200 mg/mL”

SMILES	MIC (Staphylococcus aureus [5])	MIC (Streptococcus pyogenes [6])	MIC (Salmonella typhimurium [7])	MIC (Escherichia coli [8])	inhibition zone (IZ) (Staphylococcus aureus [1])	inhibition zone (IZ) (Streptococcus pyogenes [2])	inhibition zone (IZ) (Salmonella typhimurium [3])	inhibition zone (IZ) (Escherichia coli [4])	viability at 48 h [9, 10]	viability at 48 h [9]
CC(=O)N(C1=NN(C(C)=O)C(c2cc3ccccc3nc2Cl)S1)c1ccc(C)cc1 (configuration not stated)	32 µg/mL (≈ 72.9 µM)	16 µg/mL (≈ 36.5 µM)	64 µg/mL (≈ 146 µM)	32 µg/mL (≈ 72.9 µM)	18.27 mm	17 mm	16.89 mm	16.4 mm	> 80%	
CC(=O)N(C1=NN(C(C)=O)C(c2cc3cccc(Cl)c3nc2Cl)S1)c1ccc([N+](=O)[O-])cc1 (configuration not stated)	32 µg/mL (≈ 63.4 µM)	64 µg/mL (≈ 127 µM)	32 µg/mL (≈ 63.4 µM)	32 µg/mL (≈ 63.4 µM)	19.81 mm	16.32 mm	17.25 mm	12.56 mm	> 80%	
CC(=O)N(C1=NN(C(C)=O)C(c2cc3ccccc3nc2Cl)S1)c1ccc([N+](=O)[O-])cc1 (configuration not stated)	64 µg/mL (≈ 136 µM)	64 µg/mL (≈ 136 µM)	64 µg/mL (≈ 136 µM)	64 µg/mL (≈ 136 µM)	14.29 mm	14.92 mm	17.03 mm	14.34 mm		
Cc1ccc(NC(=S)N/N=C/c2cc3cccc(Cl)c3nc2Cl)cc1	64 µg/mL (≈ 164 µM)	32 µg/mL (≈ 82.2 µM)	32 µg/mL (≈ 82.2 µM)	64 µg/mL (≈ 164 µM)	15.01 mm	15.76 mm	17.55 mm	15.88 mm		
S=C(N/N=C/c1cc2ccccc2nc1Cl)NC1CCCCCCC1	256 µg/mL (≈ 683 µM)	128 µg/mL (≈ 341 µM)	128 µg/mL (≈ 341 µM)	256 µg/mL (≈ 683 µM)	9.9 mm	13.67 mm	19.73 mm	13.23 mm		
CC(=O)N(C1=NN(C(C)=O)C(c2cc3cccc(C)c3nc2Cl)S1)c1ccc(C)cc1 (configuration not stated)	64 µg/mL (≈ 141 µM)	64 µg/mL (≈ 141 µM)	64 µg/mL (≈ 141 µM)	64 µg/mL (≈ 141 µM)	18.92 mm	18.32 mm	17.27 mm	18.16 mm		
CC(=O)N(C1=NN(C(C)=O)C(c2cc3ccccc3nc2Cl)S1)c1ccccc1C (configuration not stated)	32 µg/mL (≈ 72.9 µM)	16 µg/mL (≈ 36.5 µM)	32 µg/mL (≈ 72.9 µM)	32 µg/mL (≈ 72.9 µM)	15.66 mm	17.14 mm	16.06 mm	15.84 mm	> 80%	
CC(=O)N(C1=NN(C(C)=O)C(c2cc3cccc(Cl)c3nc2Cl)S1)c1ccccc1C (configuration not stated)	16 µg/mL (≈ 33.8 µM)	64 µg/mL (≈ 135 µM)	32 µg/mL (≈ 67.6 µM)	32 µg/mL (≈ 67.6 µM)	19.76 mm	13.84 mm	16.86 mm	15.59 mm	> 80%	

Continued by falling MIC (Staphylococcus aureus [5]), values first:

MIC (Staphylococcus aureus [5])	MIC (Streptococcus pyogenes [6])	MIC (Salmonella typhimurium [7])	MIC (Escherichia coli [8])	SMILES	inhibition zone (IZ) (Staphylococcus aureus [1])	inhibition zone (IZ) (Streptococcus pyogenes [2])	inhibition zone (IZ) (Salmonella typhimurium [3])	inhibition zone (IZ) (Escherichia coli [4])	viability at 48 h [9, 10]	viability at 48 h [9]
128 µg/mL (≈ 279 µM)	128 µg/mL (≈ 279 µM)	64 µg/mL (≈ 139 µM)	256 µg/mL (≈ 558 µM)	CC(=O)N1N=C(N(C(C)=O)C2CCCCCCC2)SC1c1cc2ccccc2nc1Cl (configuration not stated)	14.57 mm	14.33 mm	18.82 mm	17.86 mm		
64 µg/mL (≈ 141 µM)	32 µg/mL (≈ 70.6 µM)	32 µg/mL (≈ 70.6 µM)	64 µg/mL (≈ 141 µM)	CC(=O)N(C1=NN(C(C)=O)C(c2cc3cccc(C)c3nc2Cl)S1)c1ccccc1C (configuration not stated)	15.8 mm	19.14 mm	16.11 mm	17.9 mm	> 80%	
64 µg/mL (≈ 160 µM)	32 µg/mL (≈ 80 µM)	64 µg/mL (≈ 160 µM)	32 µg/mL (≈ 80 µM)	Cc1cccc2cc(/C=N/NC(=S)Nc3ccc([N+](=O)[O-])cc3)c(Cl)nc12	17.31 mm	13.27 mm	14.23 mm	17.48 mm		
64 µg/mL (≈ 167 µM)	64 µg/mL (≈ 167 µM)	64 µg/mL (≈ 167 µM)	64 µg/mL (≈ 167 µM)	CC(=O)NC1=NN(C(C)=O)C(c2cc3cccc(Cl)c3nc2Cl)S1 (configuration not stated)	18.13 mm	19.91 mm	17.27 mm	16.72 mm		
64 µg/mL (≈ 135 µM)	16 µg/mL (≈ 33.7 µM)	32 µg/mL (≈ 67.4 µM)	64 µg/mL (≈ 135 µM)	CC(=O)N(C1=NN(C(C)=O)C(c2cc3cccc(C)c3nc2Cl)S1)c1cc(F)ccc1F (configuration not stated)	21.99 mm	16.13 mm	16.6 mm	15.36 mm		> 80%
64 µg/mL (≈ 156 µM)	32 µg/mL (≈ 77.8 µM)	64 µg/mL (≈ 156 µM)	64 µg/mL (≈ 156 µM)	Fc1ccc(F)c(NC(=S)N/N=C/c2cc3cccc(Cl)c3nc2Cl)c1	12.15 mm	15.92 mm	14.92 mm	13.75 mm		
32 µg/mL (≈ 76.8 µM)	32 µg/mL (≈ 76.8 µM)	32 µg/mL (≈ 76.8 µM)	64 µg/mL (≈ 154 µM)	CC(=O)N1N=C(N(C(C)=O)C2CCCC2)SC1c1cc2ccccc2nc1Cl (configuration not stated)	20.63 mm	19.93 mm	18.6 mm	19.79 mm	> 80%	
32 µg/mL (≈ 82.2 µM)	64 µg/mL (≈ 164 µM)	32 µg/mL (≈ 82.2 µM)	64 µg/mL (≈ 164 µM)	Cc1ccccc1NC(=S)N/N=C/c1cc2cccc(Cl)c2nc1Cl	18.9 mm	10.26 mm	10.53 mm	13.47 mm		
32 µg/mL (≈ 90.2 µM)	32 µg/mL (≈ 90.2 µM)	64 µg/mL (≈ 180 µM)	64 µg/mL (≈ 180 µM)	Cc1ccc(NC(=S)N/N=C/c2cc3ccccc3nc2Cl)cc1	17.93 mm	17.43 mm	18.02 mm	16.65 mm		
16 µg/mL (≈ 34.7 µM)	64 µg/mL (≈ 139 µM)	32 µg/mL (≈ 69.4 µM)	32 µg/mL (≈ 69.4 µM)	CC(=O)N(C1=NN(C(C)=O)C(c2cc3ccccc3nc2Cl)S1)c1cc(F)ccc1F (configuration not stated)	17.41 mm	14.74 mm	16.67 mm	20.13 mm		> 80%
